According to ChEMBL document CHEMBL1134977, “Design and synthesis of ethyl pyrrolidine-5,5-trans-lactams as inhibitors of hepatitis C virus NS3/4A protease” (Bioorg Med Chem Lett, 2002):
Residues, ends and D or L forms follow the SMILES beside them. *: point of attachment. X1 = CCC1C(=O)N(S(C)(=O)=O)[C@H]2CCN(*)[C@H]12

Legend:
[1] = target: T1, Hepatitis C virus serine protease, NS3/NS4A (Hepatitis C virus, UniProt A3EZI9+D2K2A8); assay: Inhibitory concentration against hepatitis C virus NS3/4A protease on 4 hr pre-incubation in chromogenic assay; type: protein-complex assay, Hepacivirus hominis
T1 sequence (D2K2A8 whole entry, the tested form may be a part): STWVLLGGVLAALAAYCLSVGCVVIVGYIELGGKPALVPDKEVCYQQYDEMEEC
T1 sequence (A3EZI9 whole entry, the tested form may be a part): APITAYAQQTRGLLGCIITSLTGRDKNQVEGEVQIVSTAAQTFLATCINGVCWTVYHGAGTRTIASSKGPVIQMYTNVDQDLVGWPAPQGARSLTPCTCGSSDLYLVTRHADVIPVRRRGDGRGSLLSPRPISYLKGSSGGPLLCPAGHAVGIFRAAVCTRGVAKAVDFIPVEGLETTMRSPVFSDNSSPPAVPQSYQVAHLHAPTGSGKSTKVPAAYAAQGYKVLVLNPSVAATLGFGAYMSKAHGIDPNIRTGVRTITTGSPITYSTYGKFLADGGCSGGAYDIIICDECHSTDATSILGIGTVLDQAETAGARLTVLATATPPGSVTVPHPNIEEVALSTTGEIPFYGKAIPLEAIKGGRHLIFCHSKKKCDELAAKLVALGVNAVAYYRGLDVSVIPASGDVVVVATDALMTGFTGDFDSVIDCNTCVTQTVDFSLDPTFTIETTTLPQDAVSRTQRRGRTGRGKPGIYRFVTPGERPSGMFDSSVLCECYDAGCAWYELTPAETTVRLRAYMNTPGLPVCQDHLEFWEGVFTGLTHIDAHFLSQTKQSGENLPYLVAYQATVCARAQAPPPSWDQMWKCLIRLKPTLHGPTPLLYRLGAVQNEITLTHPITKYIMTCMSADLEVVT
Procedure, shortened: (§1)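 Chromogenic read-out with the NS3 protease domain at 0.56 µM and synthetic 18-mer NS4A cofactor peptide at 0.8 µM. Substrate was Ac-E-D-V-V-P-C-pNO2 anilide at 1.5 mM (Km 1.85 mM). Compound was pre-incubated with enzyme for 2, 4 or 18 h before substrate addition.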

[2] = target: T1, Hepatitis C virus serine protease, NS3/NS4A; assay: Inhibitory concentration against hepatitis C virus NS3/4A protease on 18 hr preincubation in chromogenic assay; type: protein-complex assay, Hepacivirus hominis; procedure, shortened: as §1
[3] = target: T2, Hepatitis C virus serine protease, NS3/NS4A (Hepatitis C virus) (UniProt D2K2A8+A3EZI9); assay: Compound was tested for inhibition of hepatitis C virus NS3/4A protease at 100 uM 2 hr pre-incubation in chromogenic assay; type: protein-complex assay; details: Hepacivirus hominis
[4] = target: T2, Hepatitis C virus serine protease, NS3/NS4A (Hepatitis C virus); assay: Inhibitory concentration against hepatitis C virus NS3/4A protease on 18 h pre-incubation in chromogenic assay; type: protein-complex assay; parameters: concentration or dose not given beside the values; details: Hepacivirus hominis; concentration not given here; procedure, shortened: as §1
[5] = target: T1, Hepatitis C virus serine protease, NS3/NS4A; assay: Inhibitory concentration against hepatitis C virus NS3/4A protease on 4 hr pre-incubation in fluorogenic assay; type: protein-complex assay, Hepacivirus hominis
Procedure, shortened: (§2)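 Fluorogenic assay with full-length NS3/4A protein at 20 nM (NS3:4A 1:1). Substrate was Abz-E-D-V-V-P-C-S-M-S-(3-NO2)-Y-H at 25 µM (Km 5 µM). Compound was pre-incubated with enzyme for 4 or 18 h before substrate addition.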

[6] = target: T1, Hepatitis C virus serine protease, NS3/NS4A; assay: Inhibitory concentration against hepatitis C virus NS3/4A protease on 2 hr pre-incubation in chromogenic assay; type: protein-complex assay, Hepacivirus hominis; procedure, shortened: as §1
[7] = target: T1, Hepatitis C virus serine protease, NS3/NS4A; assay: Inhibitory concentration against hepatitis C virus NS3/4A protease on 18 h pre-incubation in fluorogenic assay; type: protein-complex assay, Hepacivirus hominis; procedure, shortened: as §2

Row | Compound | IC50 [1] [µM] | IC50 [2] [µM] | inhibition [3] [%] | inhibition [4] [%] | IC50 [5] [µM] | IC50 [6] [µM] | IC50 [7] [µM]
1 | CC[C@@H]1C(=O)N(S(C)(=O)=O)[C@H]2CCN(C(=O)[C@@H](NC(=O)OC(C)(C)C)C(C)C)[C@H]12 | 30 | 22 | – | – | – | – | –
2 | CCC1C(=O)N(S(C)(=O)=O)[C@H]2CCN(C(=O)[C@@H](NC(=O)[C@@H](NC(C)=O)C(C)C)C(C)C)[C@H]12 (stereo partly specified) | – | – | 21 | 45 | – | – | –
3 | CCC1C(=O)N(S(C)(=O)=O)[C@H]2CCN(C(=O)[C@@H](NC(=O)[C@@H](NC(=O)[C@H](CC(=O)O)NC(=O)[C@H](CCC(=O)O)NC(C)=O)C(C)C)C(C)C)[C@H]12 (stereo partly specified) (Ac-EDVV-X1) | 69 | 19 | – | – | > 400 | 69 | 284
4 | CCC1C(=O)N(S(C)(=O)=O)[C@H]2CCN(C(=O)CNC(=O)[C@@H](NC(=O)[C@H](CC(=O)O)NC(=O)[C@H](CCC(=O)O)NC(C)=O)C(C)C)[C@H]12 (stereo partly specified) (Ac-EDVG-X1) | – | – | 10 | 24 | – | – | –
5 | CCC1C(=O)N(S(C)(=O)=O)[C@H]2CCN(C(=O)[C@@H](NC(=O)OC(C)(C)C)C(C)C)C12 (single isomer, unassigned) | 62 | 27 | 52 | – | 182 | – | 140
6 | CC[C@@H]1C(=O)N(C(C)=O)[C@H]2CCN(C(=O)[C@@H](NC(=O)OC(C)(C)C)C(C)C)[C@H]12 | 88 | 45 | – | – | 193 | – | 194
7 | CC[C@H]1C(=O)N(S(C)(=O)=O)[C@H]2CCN(C(=O)[C@@H](NC(=O)OC(C)(C)C)C(C)C)[C@H]12 | 99 | 28 | – | – | 341 | – | 172
8 | CCC1C(=O)N(S(C)(=O)=O)[C@H]2CCN(C(=O)C(NC(=O)[C@@H](NC(=O)[C@H](CC(=O)O)NC(=O)[C@H](CCC(=O)O)NC(C)=O)C(C)C)C(C)C)[C@H]12 (single isomer, unassigned) | – | – | 24 | 85 | – | – | –
9 | CC[C@H]1C(=O)N(C(C)=O)[C@H]2CCN(C(=O)[C@@H](NC(=O)OC(C)(C)C)C(C)C)[C@H]12 | > 400 | 147 | – | – | 216 | – | 447
10 | CCC1C(=O)N(S(C)(=O)=O)[C@H]2CCN(C(=O)[C@@H]3CCCN3C(=O)[C@@H](NC(=O)[C@H](CC(=O)O)NC(=O)[C@H](CCC(=O)O)NC(C)=O)C(C)C)[C@H]12 (stereo partly specified) (Ac-EDVP-X1) | – | – | 5 | 11 | – | – | –
11 | CCC1C(=O)N(S(C)(=O)=O)[C@H]2CCN(C(=O)[C@@H](N)C(C)C)[C@H]12 (stereo partly specified) | – | – | 11 | 41 | – | – | –
12 | CCC1C(=O)N(S(C)(=O)=O)[C@H]2CCN(C(=O)[C@@H](NC(=O)[C@@H](NC(=O)[C@H](CC(=O)O)NC(C)=O)C(C)C)C(C)C)[C@H]12 (stereo partly specified) | – | – | 68 | 94 | – | – | –
